Laboratory results published in ChEMBL document CHEMBL4382227, “Optimization and preclinical evaluation of novel histamine H3receptor ligands: Acetyl and propionyl phenoxyalkyl piperazine derivatives” (Bioorg Med Chem, 2018).
The source made the active and inactive calls. The rule behind the calls is not given here.

How the values were obtained:
Histamine H3 receptor = Histamine H3 receptor (Homo sapiens, UniProt Q9Y5N1); assay: Displacement of [3H]N-alpha-methylhistamine from full length recombinant human H3R expressed in HEK293 cell membranes after 90 mins by beta scintillation counting method
Histamine H3 receptor, sequence (Q9Y5N1 whole entry): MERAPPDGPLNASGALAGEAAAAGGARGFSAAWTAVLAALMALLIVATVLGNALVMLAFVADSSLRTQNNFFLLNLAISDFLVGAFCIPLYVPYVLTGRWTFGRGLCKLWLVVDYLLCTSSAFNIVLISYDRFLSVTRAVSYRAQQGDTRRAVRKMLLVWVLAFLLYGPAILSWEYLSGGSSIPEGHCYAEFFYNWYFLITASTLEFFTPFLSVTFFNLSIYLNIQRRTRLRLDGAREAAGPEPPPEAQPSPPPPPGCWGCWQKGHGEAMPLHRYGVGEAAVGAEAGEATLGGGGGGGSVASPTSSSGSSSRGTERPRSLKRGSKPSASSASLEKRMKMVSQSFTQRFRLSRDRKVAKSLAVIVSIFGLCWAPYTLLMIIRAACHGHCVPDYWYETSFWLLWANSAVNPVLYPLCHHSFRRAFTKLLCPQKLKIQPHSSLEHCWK
Summary of the method: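 Frozen crude membranes from HEK-293 cells stably expressing full-length human H3R were incubated 90 min at RT with shaking, with [3H]Nα-methylhistamine (2 nM; KD 3.08 nM) and 5–11 concentrations of test compound between 0.01 nM and 10 μM. Nonspecific binding was defined with pitolisant 10 μM. Samples were filtered on PEI-treated GF/B filters and washed with ice-cold water. Ki was derived from IC50 by Cheng-Prusoff; ≥3 experiments, each in at least duplicate.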

HepG2 [1] = assay: Cytotoxicity against human HepG2 cells assessed as decrease in cell viability at 10 uM by MTS assay relative to control; assay type: cell-based; conditions: hepg2, 10 µM
Summary of the method: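 HepG2 human hepatoma cells (ATCC HB-8065) were exposed to the test compound at concentrations that included 10 and 100 μM. Viability was read by the MTS assay at 490 nm absorbance and expressed relative to an untreated negative control. Doxorubicin and CCCP served as reference toxins. Significance was tested by one-way ANOVA with Bonferroni's comparison test.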

HepG2 [2] = assay: Cytotoxicity against human HepG2 cells assessed as decrease in cell viability at 1 uM by MTS assay relative to control; assay type: cell-based; conditions: hepg2, 1 µM
Summary of the method: (§1)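 HepG2 hepatoma cells; viability read by MTS at 490 nm against untreated negative control. Doxorubicin and CCCP served as reference toxins. One-way ANOVA with Bonferroni.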

HepG2 [3] = assay: Induction of phospholipidosis in human HepG2 cells assessed as increase in number of cellular lysosomes at 50 uM after 72 hrs by LYSO-ID Red and Hoechst 33342 staining based fluorescence microscopic method; assay type: cell-based; conditions: hepg2, 72 h
HepG2 [4] = assay: Cytotoxicity against human HepG2 cells assessed as decrease in cell viability at 10 to 100 uM by MTS assay relative to control; assay type: cell-based; conditions: hepg2, 100 µM; summary of the method: as §1
Rattus norvegicus [5] = assay: Protection against development of overweight in Wistar rat fed with palatable feed assessed as decrease in peritoneal fat at 3 mg/kg, ip once daily for 14 days measured on day 15; assay type: functional, organism-based
[6] = Metabolic stability in human liver microsomes assessed as parent compound remaining after 120 mins by UPLC analysis; assay type: ADME, Microsome; conditions: read-out: Stability
Rattus norvegicus [7] = assay: Protection against development of overweight in Wistar rat fed with preferantial feed assessed as decrease in weight gain at 3 mg/kg, ip once daily for 14 days measured daily during compound dosing; assay type: functional, organism-based
Summary of the method: (§2)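 Male Wistar rats (initial 160–180 g), housed in pairs, given palatable diet (peanuts, condensed milk, milk chocolate with hazelnuts, Greek cheese) and dosed i.p. once daily in the morning for 14 days in 1% Tween 80; controls were vehicle on palatable or standard diet. Food intake was recorded three times per week and body weight daily before dosing. Results are mean ± SEM, n = 6; two-way ANOVA with Bonferroni.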

[8] = Toxicity in Wistar rat fed with palatable diet assessed as effect on spontaneous activity by measuring induction of hyperlocomotion at 3 mg/kg, ip for 13 days measured on day 1 and 13 at 24 hrs post dose; assay type: organism-based; conditions: in vivo
Summary of the method: (§3)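 Wistar rats on palatable diet, housed in pairs in home cages, received daily i.p. dosing. Spontaneous activity was recorded by an RFID system for 24 h after dosing on days 1 and 13. Results are mean ± SEM, n = 6; multiple t-test.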

[9] = Toxicity in CD-1 mouse assessed as effect on spontaneous activity by measuring decrease in locomotor activity at 3 mg/kg, ip measured at 30 mins post dose for 20 mins; assay type: organism-based; conditions: in vivo
Summary of the method: (§4)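 Male CD-1 mice (20–22 g) were placed in the activity cage immediately after i.p. dosing. Distance travelled was recorded from 30 min post-dose over 20 min. Groups had 6–8 animals.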

[10] = Toxicity in Wistar rat fed with palatable diet assessed as effect on spontaneous activity by measuring induction of sedation at 3 mg/kg, ip for 13 days measured on day 1 and 13 at 24 hrs post dose; assay type: organism-based; conditions: in vivo; summary of the method: as §3
Rattus norvegicus [11] = assay: Protection against development of overweight in Wistar rat fed with palatable feed assessed as weight gain at 3 mg/kg, ip once daily for 14 days measured on day 9 during compound dosing relative to control; assay type: functional; summary of the method: as §2
Rattus norvegicus [12] = assay: Protection against development of overweight in Wistar rat fed with palatable feed assessed as decrease in weight gain at 1 mg/kg, ip once daily for 14 days measured daily during compound dosing; assay type: functional, organism-based; summary of the method: as §2
[13] = Toxicity in CD-1 mouse assessed as effect on spontaneous activity by measuring decrease in locomotor activity at 5 mg/kg, ip measured at 30 mins post dose for 20 mins; assay type: organism-based; conditions: in vivo; summary of the method: as §4
Rattus norvegicus [14] = assay: Anorectic activity in Wistar rat fed with palatable diet assessed as reduction in amount of calories consumed at 3 mg/kg, ip once daily for 14 days; assay type: functional, organism-based; summary of the method: as §2
Rattus norvegicus [15] = assay: Protection against hyperglycemia in Wistar rat fed with palatable feed assessed as decrease in plasma glucose level at 3 mg/kg, ip once daily for 14 days by spectrophotometric method; assay type: functional, organism-based
Summary of the method: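 On day 15, plasma was taken from the left carotid artery 20 min after i.p. heparin (1000 j/rat) and thiopental (70 mg/kg b.w.), and peritoneal fat was weighed. Glucose was measured by an enzymatic colorimetric test read at 500 nm. Rats had been on palatable diet with daily i.p. dosing in 1% Tween 80 for 14 days.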

Rattus norvegicus [16] = assay: Protection against development of overweight in Wistar rat fed with palatable feed assessed as weight gain at 3 mg/kg, ip once daily for 14 days measured on day 14 during compound dosing relative to control; assay type: functional; summary of the method: as §2
Rattus norvegicus [17] = assay: Protection against development of overweight in Wistar rat fed with palatable feed assessed as decrease in weight gain at 3 mg/kg, ip once daily for 14 days; assay type: functional, organism-based; summary of the method: as §2

Compound	Ki (Histamine H3 receptor) [nM]	further results
CCC(=O)c1ccc(OCCCCN2CCN(c3cccnc3)CC2)cc1	1390	
CCC(=O)c1ccc(OCCCCN2CCN(c3ccccn3)CC2)cc1	1440	
N#CC(C#N)=NNc1cccc(Cl)c1 [CARBONYL CYANIDE M-CHLOROPHENYLHYDRAZONE]		Activity (HepG2 [1]): > 50%
COc1cccc2c1C(=O)c1c(O)c3c(c(O)c1C2=O)C[C@@](O)(C(=O)CO)C[C@@H]3O[C@H]1C[C@H](N)[C@H](O)[C@H](C)O1 [DOXORUBICIN]		Activity (HepG2 [2]): > 50%
CC(=O)c1ccc(OCCCN2CCN(C(=O)C3CCCO3)CC2)cc1 (centres undefined)	4890	
CC(=O)c1ccc(OCCCCN2CCN(c3cnccn3)CC2)cc1	1230	
CC(=O)N1CCN(c2ccc(OCC3COC(Cn4ccnc4)(c4ccc(Cl)cc4Cl)O3)cc2)CC1 (centres undefined) [KETOCONAZOLE]		Activity (HepG2 [3]): Toxic
CC(=O)c1ccc(OCCCN2CCN(c3cnccn3)CC2)cc1	2320	
CCC(=O)c1ccc(OCCCCN2CCN(c3ccncc3)CC2)cc1	15.4	
CC(=O)c1ccc(OCCCN2CCN(c3ccncc3)CC2)cc1	10.2	Activity (HepG2 [4]): 10%; Activity (HepG2 [3]): Non-Toxic; Activity (Rattus norvegicus [5]): Active; remaining at 2 h [6]: 91.3%; Activity (Rattus norvegicus [7]): Active; Activity [8]: Non-Toxic; Activity [9]: Non-Toxic; Activity [10]: Non-Toxic; Activity (Rattus norvegicus [11]): 8.64%; Activity (Rattus norvegicus [12]): inactive; Activity [13]: Toxic; Activity (Rattus norvegicus [14]): Active; Activity (Rattus norvegicus [15]): Active; Activity (Rattus norvegicus [16]): 7.89%
CCC(=O)c1ccc(OCCCCN2CCN(c3cnccn3)CC2)cc1	4040	
CCC(=O)c1ccc(OCCCN2CCN(c3cnccn3)CC2)cc1	3390	
CC(=O)c1ccc(OCCCCN2CCN(C(=O)C3CCCO3)CC2)cc1 (centres undefined)	> 10000	
CCC(=O)c1ccc(OCCCCN2CCN(C(=O)C3CCCO3)CC2)cc1 (centres undefined)	> 10000	
CC(=O)c1ccc(OCCCCN2CCN(c3ncccn3)CC2)cc1	1630	
CCC(=O)c1ccc(OCCCN2CCN(C(=O)C3CCCO3)CC2)cc1 (centres undefined)	1390	
CCC(=O)c1ccc(OCCCN2CCN(c3cccnc3)CC2)cc1	192	
CCC(=O)c1ccc(OCCCN2CCN(c3ccncc3)CC2)cc1	5.2	Activity [9]: Non-Toxic; Activity (Rattus norvegicus [17]): inactive; Activity [13]: Toxic
CC(=O)c1ccc(OCCCN2CCN(c3ccccn3)CC2)cc1	315	
CC(=O)c1ccc(OCCCN2CCN(c3cccnc3)CC2)cc1	499	
CC(=O)c1ccc(OCCCCN2CCN(c3cccnc3)CC2)cc1	908	
CC(=O)c1ccc(OCCCN2CCN(c3ncccn3)CC2)cc1	2450	
CCC(=O)c1ccc(OCCCN2CCN(c3ccccn3)CC2)cc1	377	
CC(=O)c1ccc(OCCCCN2CCN(c3ccncc3)CC2)cc1	115	
CCC(=O)c1ccc(OCCCN2CCN(c3ncccn3)CC2)cc1	1720	
CCC(=O)c1ccc(OCCCCN2CCN(c3ncccn3)CC2)cc1	3630	
CC(=O)c1ccc(OCCCCN2CCN(c3ccccn3)CC2)cc1	3700	
